Results pooled from the literature.
Protocols differ between the studies behind these lines.
Target: TRAF2 and NCK-interacting protein kinase (TNIK, Homo sapiens, UniProt Q9UKE5)

`c1cncc(-c2cccc(Nc3nccc(NC4CCCCC4)n3)c2)c1` has a remaining binding of 33% (binding, competition with immobilised ligand; 10 µM).
The remaining binding of `Cc1cc(C)c(-n2ccn3nc(-c4cccnc4)cc23)cc1NC(=O)c1cc(C#N)cc(S(F)(F)(F)(F)F)c1` is reported as 97.4% (cell-free assay, competition with immobilised ligand; 0.1 µM).
The remaining binding of `FC(F)(F)Oc1cccc(-c2cnc3ccc(-c4ccncc4)nn23)c1` is reported as 29% (binding, competition with immobilised ligand; 5 µM).
For `CC(C)(O)c1cncc(-c2nc3ccc(F)cc3n2C2CC2)c1`, the remaining binding was 100% (cell-free assay, competition with immobilised ligand; 1 µM).
`CC1CCCN1c1nccc(-c2cnn3ncccc23)n1` (stereo not drawn) gave a remaining binding of 95% (binding; 1 µM).
`CNC(=O)[C@@H]1CC[C@@H](n2c(-c3ccc4cnccc4c3)nc3ccc(C(=O)NCc4cccc(C(N)=O)c4)cc32)C1` has a remaining binding of 90% (binding, competition with immobilised ligand; 1 µM).
The remaining binding of `O=C(NCCCN1CCOCC1)c1ccc(Nc2nccc(-c3cc4ccccc4s3)n2)cc1` is reported as 69% (binding, competition with immobilised ligand; 1 µM).
With `CCC(=N\O)/C(C)=C/c1ccc(F)cc1` the remaining binding was 93% (cell-free assay, competition with immobilised ligand; 1 µM).
`Cc1cnc(Nc2ccc(C(=O)N3CCC(N4CCCC4)CC3)cc2)nc1-c1cc2ccccc2s1` has a remaining binding of 68% (binding, competition with immobilised ligand; 1 µM).
With `COc1cnc(Nc2cccc(S(N)(=O)=O)c2)nc1N1CCN(c2ccccc2)CC1` the remaining binding was 75% (binding, competition with immobilised ligand; 1 µM).
For `CC(=O)Nc1c(C(C)=O)c(=O)n(C)c2nc(-c3ccc(Cl)cc3Cl)c(-c3ccc(Cl)cc3)cc12`, the remaining binding was 100% (cell-free assay, competition with immobilised ligand; 1 µM).
The remaining binding of `Cc1cnn2ncc(-c3ccnc(N(C)C)n3)c2c1` is reported as 80% (binding; 1 µM).
For `CNC(=O)Nc1ccc2c(c1)CC[C@@]21OC(=O)N(CC(=O)N(Cc2ccc(F)cc2)[C@@H](C)C(F)(F)F)C1=O`, the remaining binding was 93% (cell-free assay, competition with immobilised ligand; 1 µM).
The remaining binding of `CN(C)c1nccc(-c2cnn3ncccc23)n1` is reported as 100% (binding; 1 µM).
For `O=C(Nc1c[nH]nc1C(=O)NC1CCNCC1)c1cc(F)cc(F)c1`, the remaining binding was 100% (binding, competition with immobilised ligand; 1 µM).
With `C[C@@H]1CCN(c2nccc(-c3cnn4ncccc34)n2)C1` the remaining binding was 90% (binding; 1 µM).
`COc1ncc2cc3ccccc3nc2c1C#N` has a remaining binding of 100% (cell-free assay, competition with immobilised ligand; 5 µM).
The remaining binding of `N[C@H]1CCN(c2nccc(-c3cnn4ncccc34)n2)C1` is reported as 80% (binding; 1 µM).
With `O=C(c1ccc(Nc2nccc(-c3cc4ccccc4s3)n2)cc1)N1CCC(N2CCCC2)CC1` the remaining binding was 79% (binding, competition with immobilised ligand; 1 µM).
`F[C@@H]1CCN(c2nccc(-c3cnn4ncccc34)n2)C1` gave a remaining binding of 100% (binding; 1 µM).
The remaining binding of `CS(=O)(=O)N1CCCC(NC(=O)[C@H](CCC2CCCCC2)NC(=O)c2ccc(CNc3ncnc4c3nnn4-c3ccccc3)cc2)C1` (stereo partly drawn) is reported as 45% (binding, competition with immobilised ligand; 1 µM).
